Assay results taken from ChEMBL document CHEMBL4339190, “2,6-Disubstituted imidazo[2,1-b][1,3,4]thiadiazole derivatives as potent staphylococcal biofilm inhibitors” (Eur J Med Chem, 2019).
Activity calls are given as the source filed them. The calls are words filed in the database; no cut-off is given here.

Legend:
Pseudomonas aeruginosa [1] = experiment: Antibiofilm activity against Pseudomonas aeruginosa ATCC 15442 assessed as inhibition of biofilm formation at 100 ug/ml incubated for 24 hrs by crystal violet-staining based assay; format: functional; settings: ATCC 15442, 24 h
Escherichia coli [2] = experiment: Antimicrobial activity against Escherichia coli ATCC 25922 assessed as growth inhibition of planktonic forms incubated for 24 hrs; format: organism-based; settings: in vitro
Outline: (§1)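 Broth microdilution in tryptic soy broth. Two-fold series 100 to 0.75 μg/mL made from a 1 mg/mL stock in 0.9% NaCl. Inoculum ~10⁶ cfu/mL taken from a 24 h culture, 37 °C 24 h.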

Staphylococcus aureus [3] = experiment: Antimicrobial activity against Staphylococcus aureus ATCC 25923 assessed as growth inhibition of planktonic forms incubated for 24 hrs; format: organism-based; settings: in vitro; outline: as §1
[4] = tested on: Staphylococcus epidermidis; experiment: Antibiofilm activity against Staphylococcus epidermidis ATCC 12228 incubated for 24 hrs by crystal violet-staining based assay; format: functional
Outline: (§2)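 Biofilm prevention: 0.5 McFarland inoculum (2.5 µL) in 100 µL TSB with 2% w/v glucose, compound present from the start over 100–0.1 µg/mL, 37 °C 24 h. Washed with PBS, stained 0.1% w/v crystal violet 30 min, eluted with 33% v/v acetic acid, read at 570 nm. BIC50 (50% inhibition versus untreated control) derived by linear regression; triplicate, repeated at least twice.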

[5] = tested on: Staphylococcus epidermidis; experiment: Antimicrobial activity against Staphylococcus epidermidis ATCC 12228 assessed as growth inhibition of planktonic forms incubated for 24 hrs; format: organism-based; settings: in vitro; outline: as §1
Staphylococcus aureus [6] = experiment: Antibiofilm activity against Staphylococcus aureus ATCC 25923 assessed as inhibition of biofilm formation at 100 ug/ml incubated for 24 hrs by crystal violet-staining based assay; format: functional; settings: ATCC 25923, 24 h
Pseudomonas aeruginosa [7] = experiment: Antimicrobial activity against Pseudomonas aeruginosa ATCC 15442 assessed as growth inhibition of planktonic forms incubated for 24 hrs; format: organism-based; settings: in vitro; outline: as §1
Staphylococcus aureus [8] = experiment: Antibiofilm activity against Staphylococcus aureus ATCC 6538 assessed as inhibition of biofilm formation at 100 ug/ml incubated for 24 hrs by crystal violet-staining based assay; format: functional; settings: ATCC 6538, 24 h
Staphylococcus aureus [9] = experiment: Antimicrobial activity against Staphylococcus aureus ATCC 6538 assessed as growth inhibition of planktonic forms incubated for 24 hrs; format: organism-based; settings: in vitro; outline: as §1
Escherichia coli [10] = experiment: Antibiofilm activity against Escherichia coli ATCC 25922 assessed as inhibition of biofilm formation at 100 ug/ml incubated for 24 hrs by crystal violet-staining based assay; format: functional; settings: ATCC 25922, 24 h
Bacteria = experiment: Inhibition of recombinant bacterial SrtA at 100 uM using 5-FAM/QXL 520 Sortase as substrate preincubated for 10 mins followed by substrate addition and measured every 5 mins for 60 mins by fluorescence assay
Outline: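 FRET kit assay: 2.5 µg/ml recombinant SrtA, 4 µM fluorescent peptide substrate, compound at 100 µM in 1% DMSO. Compound and enzyme added first, then substrate. Fluorescence (Ex/Em 490/520 nm) recorded every 5 min for 60 min. Substrate without enzyme served as negative control and 4-(hydroxymercuri)benzoic acid as positive control.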

Staphylococcus aureus [11] = experiment: Antibiofilm activity against 24 hrs preformed biofilm of Staphylococcus aureus ATCC 25923 assessed as dispersion of bacteria incubated for 24 hrs by crystal violet-staining based assay; format: functional, organism-based; settings: ATCC 25923, 24 h
Outline: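 Preformed biofilm: 0.5 McFarland suspension (2.5 µl) grown 24 h in TSB with 2% w/v glucose. Wells washed twice with PBS and refilled with fresh TSB, then compound added at graded concentrations starting at or above the planktonic MIC. Incubated a further 24 h at 37 °C, washed, heat-fixed 60 °C 1 h, 0.1% crystal violet 30 min, dye solubilized, A540. Percent inhibition versus untreated growth control; triplicate, repeated at least twice.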

Staphylococcus aureus [12] = experiment: Antibiofilm activity against Staphylococcus aureus ATCC 6538 incubated for 24 hrs by crystal violet-staining based assay; format: functional; outline: as §2
Staphylococcus aureus [13] = experiment: Antibiofilm activity against Staphylococcus aureus ATCC 25923 incubated for 24 hrs by crystal violet-staining based assay; format: functional; outline: as §2
Escherichia coli [14] = experiment: Antibiofilm activity against Escherichia coli ATCC 25922 incubated for 24 hrs by crystal violet-staining based assay; format: functional; outline: as §2

SMILES	inhibition at 100 µg/mL (Pseudomonas aeruginosa [1])	MIC (Escherichia coli [2])	MIC (Staphylococcus aureus [3])	MBIC50 [4]	inhibition [4]	MIC [5]	inhibition at 100 µg/mL (Staphylococcus aureus [6])	MIC (Pseudomonas aeruginosa [7])	inhibition at 100 µg/mL (Staphylococcus aureus [8])	MIC (Staphylococcus aureus [9])	inhibition at 100 µg/mL (Escherichia coli [10])	inhibition (Bacteria)	MBIC50 (Staphylococcus aureus [12])	inhibition (Staphylococcus aureus [12])	MBIC50 (Staphylococcus aureus [13])	inhibition (Staphylococcus aureus [13])	also measured
Br.COc1cccc(-c2cn3nc(-c4cn(C)c5ccc(Cl)cc45)sc3n2)c1	< 15%	> 100 µg/mL	> 100 µg/mL	23.9 µM	Dose-dependent effect	> 100 µg/mL	< 15%	> 100 µg/mL	< 15%	> 100 µg/mL	< 15%	–	–	–	–	–	–
Br.Cn1cc(-c2nn3cc(-c4ccccc4)nc3s2)c2cc(Br)ccc21	< 15%	> 100 µg/mL	> 100 µg/mL	21.6 µM	Dose-dependent effect	> 100 µg/mL	< 15%	> 100 µg/mL	< 15%	> 100 µg/mL	< 15%	–	–	–	–	–	–
Br.COc1ccc(OC)c(-c2cn3nc(-c4c[nH]c5ccccc45)sc3n2)c1	< 15%	> 100 µg/mL	> 100 µg/mL	29.9 µM	Dose-dependent effect	> 100 µg/mL	–	> 100 µg/mL	–	> 100 µg/mL	< 15%	inactive	18.5 µM	Dose-dependent effect	1.2 µM	Dose-dependent effect	IC50 (Staphylococcus aureus [11]): 142 µg/mL; MBIC90 (Staphylococcus aureus [13]): 36.5 µg/mL
Cn1cc(-c2nn3cc(-c4ccccc4)nc3s2)c2cc(Cl)ccc21	< 15%	> 100 µg/mL	> 100 µg/mL	36.5 µM	Dose-dependent effect	> 100 µg/mL	< 15%	> 100 µg/mL	< 15%	> 100 µg/mL	< 15%	–	–	–	–	–	–
Br.COc1ccc(OC)c(-c2cn3nc(-c4c[nH]c5ccc(Cl)cc45)sc3n2)c1	< 15%	> 100 µg/mL	> 100 µg/mL	18.9 µM	Dose-dependent effect	> 100 µg/mL	–	> 100 µg/mL	–	> 100 µg/mL	–	inactive	0.5 µM	Dose-dependent effect	24.2 µM	Dose-dependent effect	MBIC50 (Escherichia coli [14]): 91.5 µM; inhibition (Escherichia coli [14]): Dose-dependent effect; MBIC90 (Staphylococcus aureus [12]): 16.2 µg/mL
